# Assay results reported in ChEMBL document CHEMBL1134439, “Radioiodinated styrylbenzenes and thioflavins as probes for amyloid aggregates” (J Med Chem, 2001).
# Tests used:
# [1] = target: T1, Amyloid-beta precursor protein (Homo sapiens, UniProt P05067); assay: Inhibition constant of compound on ligand binding to aggregates of Amyloid beta was measured by comparing with [125I]TZDM
# Procedure, shortened: (§1)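 Aβ(1-40) or Aβ(1-42) peptide pre-aggregated at 0.5 or 0.25 mg/mL respectively in pH 7.4 buffer (10 mM sodium phosphate, 1 mM EDTA), 37 °C for 36-42 h with shaking. Fibrils (10-50 nM final) incubated with ¹²⁵I radioligand in 10% EtOH, 3 h at room temperature. Bound ligand separated by GF/B filtration and γ-counted. Ki from nonlinear regression. Three independent experiments, each in duplicate, mean ± SEM.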
# [2] = target: T1, Amyloid-beta precursor protein; assay: Inhibition constant of compound on ligand binding to aggregates of Amyloid beta was measured by comparing with [125I]IMSB; procedure, shortened: as §1
# [3] = target: T1, Amyloid-beta precursor protein; assay: Inhibition constant for amyloid beta compared to [125I]TZDM
# Procedure, shortened: (§2)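 Aβ(1-40) or Aβ(1-42) aggregated at 0.5 or 0.25 mg/mL respectively in pH 7.4 buffer (10 mM sodium phosphate, 1 mM EDTA), 37 °C, 36-42 h with shaking. Competition against ¹²⁵I radioligand with fibrils 10-50 nM (final), 10% EtOH, 1 mL. Incubation 3 h room temperature. Bound ligand collected by GF/B filtration, γ-counted. Ki by nonlinear regression. Mean ± SEM, three experiments in duplicate.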
# [4] = target: T1, Amyloid-beta precursor protein; assay: Inhibition constant for aggregates of amyloid beta compared to [125I]IMSB; procedure, shortened: as §2
# Mus musculus [5] = assay: Biodistribution was measured in mice heart 6 hours after intravenous injection of [125I]-labeled styrylbenzene.; format: ADME, organism-based; details: in vivo
# Procedure, shortened: (§3)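 ICR mice (2-3 months old, 20-30 g) under ether anesthesia received 5-10 µCi ¹²⁵I tracer in 0.15 mL saline by tail-vein injection. Animals were killed by cardiac excision at set times post-injection. Organs were removed, weighed and γ-counted. Values are % dose per organ against diluted injectate aliquots, taking blood and muscle as 7% and 40% of body weight. Mean of 3-4 mice ± SD.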
# Mus musculus [6] = assay: Biodistribution was measured in mice heart 60 minutes after intravenous injection of [125I]-labeled styrylbenzene.; format: ADME, organism-based; details: in vivo, 1 h; procedure, shortened: as §3
# Mus musculus [7] = assay: Biodistribution was measured in mice kidney 2 minutes after intravenous injection of [125I]-labeled styrylbenzene.; format: ADME, organism-based; details: in vivo; procedure, shortened: as §3
# Mus musculus [8] = assay: Biodistribution was measured in mice kidney 24 hours after intravenous injection of [125I]-labeled styrylbenzene.; format: ADME, organism-based; details: in vivo; procedure, shortened: as §3
# Mus musculus [9] = assay: Biodistribution was measured in mice kidney 30 minutes after intravenous injection of [125I]-labeled styrylbenzene.; format: ADME, organism-based; details: in vivo, 0.5 h; procedure, shortened: as §3
# Mus musculus [10] = assay: Biodistribution was measured in mice kidney 6 hours after intravenous injection of [125I]-labeled styrylbenzene.; format: ADME, organism-based; details: in vivo; procedure, shortened: as §3
# Mus musculus [11] = assay: Biodistribution was measured in mice kidney 60 minutes after intravenous injection of [125I]-labeled styrylbenzene.; format: ADME, organism-based; details: in vivo, 1 h; procedure, shortened: as §3
# Mus musculus [12] = assay: Biodistribution was measured in mice liver 2 minutes after intravenous injection of [125I]-labeled styrylbenzene.; format: ADME, organism-based; details: in vivo; procedure, shortened: as §3
# Mus musculus [13] = assay: Biodistribution was measured in mice liver 24 hours after intravenous injection of [125I]-labeled styrylbenzene.; format: ADME, organism-based; details: in vivo; procedure, shortened: as §3
# Mus musculus [14] = assay: Biodistribution was measured in mice liver 30 minutes after intravenous injection of [125I]-labeled styrylbenzene.; format: ADME, organism-based; details: in vivo, 0.5 h; procedure, shortened: as §3
# Mus musculus [15] = assay: Biodistribution was measured in mice liver 60 minutes after intravenous injection of [125I]-labeled styrylbenzene.; format: ADME, organism-based; details: in vivo, 1 h; procedure, shortened: as §3
# Mus musculus [16] = assay: Biodistribution was measured in mice muscle 30 minutes after intravenous injection of [125I]-labeled styrylbenzene.; format: ADME, organism-based, Muscle tissue; details: in vivo, 0.5 h; procedure, shortened: as §3
# Mus musculus [17] = assay: Biodistribution was measured in mice muscle 6 hours after intravenous injection of [125I]-labeled styrylbenzene.; format: ADME, organism-based, Muscle tissue; details: in vivo; procedure, shortened: as §3
# Mus musculus [18] = assay: Biodistribution was measured in mice muscle 60 minutes after intravenous injection of [125I]-labeled styrylbenzene.; format: ADME, organism-based, Muscle tissue; details: in vivo, 1 h; procedure, shortened: as §3
# Mus musculus [19] = assay: Biodistribution was measured in mice skin 2 minutes after intravenous injection of [125I]-labeled styrylbenzene.; format: ADME, organism-based, Zone of skin; details: in vivo; procedure, shortened: as §3
# Mus musculus [20] = assay: Biodistribution was measured in mice skin 24 hours after intravenous injection of [125I]-labeled styrylbenzene.; format: ADME, organism-based, Zone of skin; details: in vivo; procedure, shortened: as §3
# Mus musculus [21] = assay: Biodistribution was measured in mice skin 30 minutes after intravenous injection of [125I]-labeled styrylbenzene.; format: ADME, organism-based, Zone of skin; details: in vivo, 0.5 h; procedure, shortened: as §3
# Mus musculus [22] = assay: Biodistribution was measured in mice skin 6 hours after intravenous injection of [125I]-labeled styrylbenzene.; format: ADME, organism-based, Zone of skin; details: in vivo; procedure, shortened: as §3
# Mus musculus [23] = assay: Biodistribution was measured in mice skin 60 minutes after intravenous injection of [125I]-labeled styrylbenzene.; format: ADME, organism-based, Zone of skin; details: in vivo, 1 h; procedure, shortened: as §3
# Mus musculus [24] = assay: Biodistribution was measured in mice spleen 2 minutes after intravenous injection of [125I]-labeled styrylbenzene.; format: ADME, organism-based; details: in vivo; procedure, shortened: as §3
# Mus musculus [25] = assay: Biodistribution was measured in mice spleen 24 hours after intravenous injection of [125I]-labeled styrylbenzene.; format: ADME, organism-based; details: in vivo
# Mus musculus [26] = assay: Biodistribution was measured in mice spleen 30 minutes after intravenous injection of [125I]-labeled styrylbenzene.; format: ADME, organism-based; details: in vivo, 0.5 h
# Procedure, shortened: (§4)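 ICR mice (2-3 months old, 20-30 g) under ether anesthesia; 0.15 mL saline containing 5-10 µCi ¹²⁵I tracer injected into tail vein. Sacrifice by cardiac excision at set times; organs removed, weighed, γ-counted. Expressed as % dose per organ versus diluted aliquots of injectate. Mean of three or four mice ± SD.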
# Mus musculus [27] = assay: Biodistribution was measured in mice spleen 60 minutes after intravenous injection of [125I]-labeled styrylbenzene.; format: ADME, organism-based; details: in vivo, 1 h; procedure, shortened: as §4
# Mus musculus [28] = assay: Biodistribution was measured in mice blood 2 minutes after intravenous injection of [125I]-labeled styrylbenzene.; format: ADME, organism-based; details: in vivo; procedure, shortened: as §3
# Mus musculus [29] = assay: Biodistribution was measured in mice blood 24 hours after intravenous injection of [125I]-labeled styrylbenzene.; format: ADME, organism-based; details: in vivo; procedure, shortened: as §3
# Mus musculus [30] = assay: Biodistribution was measured in mice blood 30 minutes after intravenous injection of [125I]-labeled styrylbenzene.; format: ADME, organism-based; details: in vivo, 0.5 h; procedure, shortened: as §3
# Mus musculus [31] = assay: Biodistribution was measured in mice lung 2 minutes after intravenous injection of [125I]-labeled styrylbenzene.; format: ADME, organism-based; details: in vivo; procedure, shortened: as §3
# Mus musculus [32] = assay: Biodistribution was measured in mice lung 24 hours after intravenous injection of [125I]-labeled styrylbenzene.; format: ADME, organism-based; details: in vivo, in the assay text read “thioflavin” for “styrylbenzene”; procedure, shortened: as §3
# Mus musculus [33] = assay: Biodistribution was measured in mice lung 30 minutes after intravenous injection of [125I]-labeled styrylbenzene.; format: ADME, organism-based; details: in vivo, 0.5 h; procedure, shortened: as §3
# Mus musculus [34] = assay: Biodistribution was measured in mice lung 6 hours after intravenous injection of [125I]-labeled styrylbenzene.; format: ADME, organism-based; details: in vivo, in the assay text read “thioflavin” for “styrylbenzene”; procedure, shortened: as §3
# Mus musculus [35] = assay: Biodistribution was measured in mice lung 60 minutes after intravenous injection of [125I]-labeled styrylbenzene.; format: ADME, organism-based; details: in vivo, 1 h; procedure, shortened: as §3
# Mus musculus [36] = assay: Biodistribution was measured in mice muscle 2 minutes after intravenous injection of [125I]-labeled styrylbenzene.; format: ADME, organism-based, Muscle tissue; details: in vivo, in the assay text read “thioflavin” for “styrylbenzene”; procedure, shortened: as §3
# Mus musculus [37] = assay: Biodistribution was measured in mice muscle 24 hours after intravenous injection of [125I]-labeled styrylbenzene.; format: ADME, organism-based, Muscle tissue; details: in vivo; procedure, shortened: as §3
# Mus musculus [38] = assay: Biodistribution was measured in mice brain 6 hours after intravenous injection of [125I]-labeled styrylbenzene; format: ADME, organism-based; details: in vivo; procedure, shortened: as §3
# Mus musculus [39] = assay: Biodistribution was measured in mice brain 60 minutes after intravenous injection of [125I]-labeled styrylbenzene; format: ADME, organism-based; details: in vivo, 1 h; procedure, shortened: as §3
# Mus musculus [40] = assay: Biodistribution was measured in mice heart 2 minutes after intravenous injection of [125I]-labeled styrylbenzene.; format: ADME, organism-based; details: in vivo; procedure, shortened: as §3
# Mus musculus [41] = assay: Biodistribution was measured in mice heart 24 hours after intravenous injection of [125I]-labeled styrylbenzene.; format: ADME, organism-based; details: in vivo; procedure, shortened: as §3
# Mus musculus [42] = assay: Biodistribution was measured in mice heart 30 minutes after intravenous injection of [125I]-labeled styrylbenzene.; format: ADME, organism-based; details: in vivo, 0.5 h; procedure, shortened: as §3
# Mus musculus [43] = assay: Biodistribution was measured in mice blood 6 hours after intravenous injection of [125I]-labeled styrylbenzene.; format: ADME, organism-based; details: in vivo; procedure, shortened: as §3
# Mus musculus [44] = assay: Biodistribution was measured in mice blood 60 minutes after intravenous injection of [125I]-labeled styrylbenzene.; format: ADME, organism-based; details: in vivo, 1 h; procedure, shortened: as §3
# Mus musculus [45] = assay: Biodistribution was measured in mice brain 2 minutes after intravenous injection of [125I]-labeled styrylbenzene; format: ADME, organism-based; details: in vivo, in the assay text read “thioflavin” for “styrylbenzene”; procedure, shortened: as §3
# Mus musculus [46] = assay: Biodistribution was measured in mice brain 24 hours after intravenous injection of [125I]-labeled styrylbenzene; format: ADME, organism-based; details: in vivo, in the assay text read “thioflavin” for “styrylbenzene”; procedure, shortened: as §3
# Mus musculus [47] = assay: Biodistribution was measured in mice brain 30 minutes after intravenous injection of [125I]-labeled styrylbenzene; format: ADME, organism-based; details: in vivo, 0.5 h; procedure, shortened: as §3
# Mus musculus [48] = assay: Biodistribution was measured in mice liver 6 hours after intravenous injection of [125I]-labeled styrylbenzene.; format: ADME, organism-based; details: in vivo, in the assay text read “thioflavin” for “styrylbenzene”; procedure, shortened: as §3
# Mus musculus [49] = assay: Biodistribution was measured in mice spleen 6 hours after intravenous injection of [125I]-labeled thioflavin.; details: in vivo
# T1 sequence (P05067 whole entry): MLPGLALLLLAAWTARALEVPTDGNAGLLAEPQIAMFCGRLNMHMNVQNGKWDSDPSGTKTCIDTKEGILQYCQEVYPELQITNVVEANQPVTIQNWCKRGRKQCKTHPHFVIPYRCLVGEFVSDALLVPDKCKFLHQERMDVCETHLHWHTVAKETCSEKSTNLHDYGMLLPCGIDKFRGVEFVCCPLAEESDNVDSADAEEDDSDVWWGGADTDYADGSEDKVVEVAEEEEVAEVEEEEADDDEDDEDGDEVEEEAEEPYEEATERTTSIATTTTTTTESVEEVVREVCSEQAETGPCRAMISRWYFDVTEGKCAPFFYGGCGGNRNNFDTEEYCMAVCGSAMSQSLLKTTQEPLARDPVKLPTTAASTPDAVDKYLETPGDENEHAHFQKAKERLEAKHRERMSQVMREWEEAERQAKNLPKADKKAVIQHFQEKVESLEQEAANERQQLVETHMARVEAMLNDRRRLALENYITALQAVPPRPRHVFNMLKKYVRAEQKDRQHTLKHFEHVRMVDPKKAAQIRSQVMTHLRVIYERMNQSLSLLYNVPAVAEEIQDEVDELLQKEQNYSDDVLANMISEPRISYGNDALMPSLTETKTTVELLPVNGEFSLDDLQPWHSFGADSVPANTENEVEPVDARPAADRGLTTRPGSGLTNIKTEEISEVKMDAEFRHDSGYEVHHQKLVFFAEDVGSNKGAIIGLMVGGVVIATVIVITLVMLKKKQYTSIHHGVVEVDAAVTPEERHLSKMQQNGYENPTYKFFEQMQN
structure (smiles),measurement,setting,value
O=C(O)c1cc(/N=N/c2ccc(-c3ccc(/N=N/c4ccc(O)c(C(=O)O)c4)cc3)cc2)ccc1O [CHRYSAMINE G],Ki,[1],> 2000 nM
same,Ki,[2],0.4 nM
same,Ki,[3],> 1000 nM
same,Ki,[4],0.14 nM
CN1CCN(c2ccc(-c3nc4ccc(I)cc4s3)cc2)CC1,Dose/organ,Mus musculus [5],0.22%
same,Dose/organ,Mus musculus [6],0.66%
same,Dose/organ,Mus musculus [7],6.46%
same,Dose/organ,Mus musculus [8],1.15%
same,Dose/organ,Mus musculus [9],8.06%
same,Dose/organ,Mus musculus [10],3.62%
same,Dose/organ,Mus musculus [11],7.99%
same,Dose/organ,Mus musculus [12],28.84%
same,Dose/organ,Mus musculus [13],3.05%
same,Dose/organ,Mus musculus [14],21.22%
same,Dose/organ,Mus musculus [15],17.2%
same,Dose/organ,Mus musculus [16],18.82%
same,Dose/organ,Mus musculus [17],6.65%
same,Dose/organ,Mus musculus [18],19.46%
same,Dose/organ,Mus musculus [19],4.06%
same,Dose/organ,Mus musculus [20],1.64%
same,Dose/organ,Mus musculus [21],6.07%
same,Dose/organ,Mus musculus [22],3.17%
same,Dose/organ,Mus musculus [23],5.63%
same,Dose/organ,Mus musculus [24],0.89%
same,Dose/organ,Mus musculus [25],0.08%
same,Dose/organ,Mus musculus [26],0.87%
same,Dose/organ,Mus musculus [27],0.6%
same,Dose/organ,Mus musculus [28],8.02%
same,Dose/organ,Mus musculus [29],0.41%
same,Dose/organ,Mus musculus [30],5.15%
same,Dose/organ,Mus musculus [31],12.8%
same,Dose/organ,Mus musculus [32],0.44%
same,Dose/organ,Mus musculus [33],4.14%
same,Dose/organ,Mus musculus [34],1.15%
same,Dose/organ,Mus musculus [35],3.38%
same,Dose/organ,Mus musculus [36],13.24%
same,Dose/organ,Mus musculus [37],2.44%
same,Dose/organ,Mus musculus [38],1.08%
same,Dose/organ,Mus musculus [39],1.89%
same,Dose/organ,Mus musculus [40],2.19%
same,Dose/organ,Mus musculus [41],0.08%
same,Dose/organ,Mus musculus [42],0.69%
same,Dose/organ,Mus musculus [43],1.49%
same,Dose/organ,Mus musculus [44],4.16%
same,Dose/organ,Mus musculus [45],1.5%
same,Dose/organ,Mus musculus [46],0.91%
same,Dose/organ,Mus musculus [47],1.59%
same,Ki,[4],> 2000 nM
same,Dose/organ,Mus musculus [48],5.79%
same,Dose/organ,Mus musculus [49],0.22%
